Experiment in all cases: whole-cell patch-clamp, off-target channel, 10 μM compound
A general note: The patch-clamp technique gives a direct electrical read-out from membranes.

For one experiment, the system named is KV2.1. The experiment is classed as cell-based, Mus musculus. Particulars: for sensitivity of channel to compound: vs 0.1% DMSO. Put shortly: (§1)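 KV channels in transiently transfected HEK293T cells, whole-cell. Pipette (mM): 140 KCl, 2.5 MgCl2, 11 EGTA, 10 HEPES, pH 7.4. Bath (mM): 145 NaCl, 2.8 KCl, 2 CaCl2, 1 MgCl2, 10 glucose, 10 HEPES, pH 7.4. 0.1% DMSO bath applied, then 10 μM test compound. DMSO vs compound inhibition ratio compared by unpaired t-test, n = 5.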

The next experiment addresses T1, KV4.2 (Rattus norvegicus, UniProt Q63881).
T1 sequence (Q63881 1-630): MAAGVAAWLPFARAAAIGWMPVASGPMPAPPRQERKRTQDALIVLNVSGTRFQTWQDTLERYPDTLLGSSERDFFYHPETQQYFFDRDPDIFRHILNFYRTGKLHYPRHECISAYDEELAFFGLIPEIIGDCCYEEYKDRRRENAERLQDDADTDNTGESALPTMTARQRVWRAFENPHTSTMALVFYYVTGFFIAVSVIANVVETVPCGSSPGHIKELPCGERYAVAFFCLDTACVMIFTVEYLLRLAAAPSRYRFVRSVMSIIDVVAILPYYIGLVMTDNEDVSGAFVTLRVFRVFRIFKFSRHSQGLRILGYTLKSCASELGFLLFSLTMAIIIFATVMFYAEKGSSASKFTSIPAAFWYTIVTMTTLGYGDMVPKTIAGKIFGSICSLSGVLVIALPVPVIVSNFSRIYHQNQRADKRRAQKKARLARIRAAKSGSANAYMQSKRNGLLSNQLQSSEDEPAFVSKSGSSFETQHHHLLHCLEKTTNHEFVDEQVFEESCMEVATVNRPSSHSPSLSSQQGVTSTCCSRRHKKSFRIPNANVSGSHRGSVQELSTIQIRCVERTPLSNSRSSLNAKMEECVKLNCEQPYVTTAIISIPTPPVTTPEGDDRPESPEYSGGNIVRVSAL
The class given is cell-based. Particulars: for sensitivity of channel to compound: vs 0.1% DMSO. Put shortly: as §1

The next experiment has as its target T2, KV3.1 (Mus musculus, UniProt P15388).
T2 sequence (P15388 1-585 isoform P15388-3): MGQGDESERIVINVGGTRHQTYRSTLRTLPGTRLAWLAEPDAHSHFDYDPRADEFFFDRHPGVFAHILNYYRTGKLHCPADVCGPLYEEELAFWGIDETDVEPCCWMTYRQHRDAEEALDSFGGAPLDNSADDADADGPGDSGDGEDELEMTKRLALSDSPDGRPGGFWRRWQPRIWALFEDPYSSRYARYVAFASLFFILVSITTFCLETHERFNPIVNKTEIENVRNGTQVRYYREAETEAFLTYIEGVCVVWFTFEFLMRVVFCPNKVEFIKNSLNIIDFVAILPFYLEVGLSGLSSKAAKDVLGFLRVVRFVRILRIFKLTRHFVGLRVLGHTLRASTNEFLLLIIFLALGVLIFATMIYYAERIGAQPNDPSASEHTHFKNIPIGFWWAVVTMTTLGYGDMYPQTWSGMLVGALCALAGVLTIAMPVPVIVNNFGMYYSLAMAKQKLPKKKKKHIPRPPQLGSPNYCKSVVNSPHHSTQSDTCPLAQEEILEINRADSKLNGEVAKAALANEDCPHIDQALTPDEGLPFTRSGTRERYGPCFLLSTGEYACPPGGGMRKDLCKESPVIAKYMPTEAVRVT
The class given is cell-based. Particulars: for sensitivity of channel to compound: vs 0.1% DMSO. Put shortly:
as §1

The target of another experiment is KV1.3 (Homo sapiens, UniProt P22001). The experiment is classed as cell-based. A digest of the protocol:
as §1

The target in a further experiment is T3, KV3.4 (Homo sapiens, UniProt Q03721).
T3 sequence (Q03721 1-635): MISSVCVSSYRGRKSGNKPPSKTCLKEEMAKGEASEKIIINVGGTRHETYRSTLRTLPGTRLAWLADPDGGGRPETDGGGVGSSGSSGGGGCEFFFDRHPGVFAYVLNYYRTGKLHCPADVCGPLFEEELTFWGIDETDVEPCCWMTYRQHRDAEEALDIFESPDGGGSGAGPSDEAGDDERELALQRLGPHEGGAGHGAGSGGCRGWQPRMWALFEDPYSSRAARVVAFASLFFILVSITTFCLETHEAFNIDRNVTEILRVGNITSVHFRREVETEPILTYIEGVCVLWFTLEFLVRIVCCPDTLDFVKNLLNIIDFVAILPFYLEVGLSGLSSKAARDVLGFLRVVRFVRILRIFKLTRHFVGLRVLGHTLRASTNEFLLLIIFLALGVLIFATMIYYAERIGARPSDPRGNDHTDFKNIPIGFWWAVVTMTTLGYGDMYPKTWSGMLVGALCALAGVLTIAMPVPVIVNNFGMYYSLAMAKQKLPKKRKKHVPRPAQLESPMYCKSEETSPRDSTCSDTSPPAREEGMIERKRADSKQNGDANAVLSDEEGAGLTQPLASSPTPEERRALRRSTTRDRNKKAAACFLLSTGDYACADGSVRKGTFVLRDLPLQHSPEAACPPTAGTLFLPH
The experiment is classed as cell-based. Particulars: vs 0.1% DMSO. A digest of the protocol: as §1

Another experiment has as its target NaV1.3 (Rattus norvegicus, UniProt P08104). The class given is cell-based. Particulars: vs 0.1% DMSO. A digest of the protocol:
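NaV channels, transiently transfected HEK293T cells, whole-cell, 16–24 h after seeding. Pipette (mM): 140 CsF, 1 EGTA, 10 NaCl, 10 HEPES, pH 7.4. Bath (mM): 140 NaCl, 5 KCl, 2 CaCl2, 1 MgCl2, 10 glucose, 10 HEPES, pH 7.4. Bath with 0.1% DMSO applied before 10 μM test compound. Inhibition ratios compared by unpaired t-test, n = 5.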

NaV1.3, sequence (P08104 whole entry): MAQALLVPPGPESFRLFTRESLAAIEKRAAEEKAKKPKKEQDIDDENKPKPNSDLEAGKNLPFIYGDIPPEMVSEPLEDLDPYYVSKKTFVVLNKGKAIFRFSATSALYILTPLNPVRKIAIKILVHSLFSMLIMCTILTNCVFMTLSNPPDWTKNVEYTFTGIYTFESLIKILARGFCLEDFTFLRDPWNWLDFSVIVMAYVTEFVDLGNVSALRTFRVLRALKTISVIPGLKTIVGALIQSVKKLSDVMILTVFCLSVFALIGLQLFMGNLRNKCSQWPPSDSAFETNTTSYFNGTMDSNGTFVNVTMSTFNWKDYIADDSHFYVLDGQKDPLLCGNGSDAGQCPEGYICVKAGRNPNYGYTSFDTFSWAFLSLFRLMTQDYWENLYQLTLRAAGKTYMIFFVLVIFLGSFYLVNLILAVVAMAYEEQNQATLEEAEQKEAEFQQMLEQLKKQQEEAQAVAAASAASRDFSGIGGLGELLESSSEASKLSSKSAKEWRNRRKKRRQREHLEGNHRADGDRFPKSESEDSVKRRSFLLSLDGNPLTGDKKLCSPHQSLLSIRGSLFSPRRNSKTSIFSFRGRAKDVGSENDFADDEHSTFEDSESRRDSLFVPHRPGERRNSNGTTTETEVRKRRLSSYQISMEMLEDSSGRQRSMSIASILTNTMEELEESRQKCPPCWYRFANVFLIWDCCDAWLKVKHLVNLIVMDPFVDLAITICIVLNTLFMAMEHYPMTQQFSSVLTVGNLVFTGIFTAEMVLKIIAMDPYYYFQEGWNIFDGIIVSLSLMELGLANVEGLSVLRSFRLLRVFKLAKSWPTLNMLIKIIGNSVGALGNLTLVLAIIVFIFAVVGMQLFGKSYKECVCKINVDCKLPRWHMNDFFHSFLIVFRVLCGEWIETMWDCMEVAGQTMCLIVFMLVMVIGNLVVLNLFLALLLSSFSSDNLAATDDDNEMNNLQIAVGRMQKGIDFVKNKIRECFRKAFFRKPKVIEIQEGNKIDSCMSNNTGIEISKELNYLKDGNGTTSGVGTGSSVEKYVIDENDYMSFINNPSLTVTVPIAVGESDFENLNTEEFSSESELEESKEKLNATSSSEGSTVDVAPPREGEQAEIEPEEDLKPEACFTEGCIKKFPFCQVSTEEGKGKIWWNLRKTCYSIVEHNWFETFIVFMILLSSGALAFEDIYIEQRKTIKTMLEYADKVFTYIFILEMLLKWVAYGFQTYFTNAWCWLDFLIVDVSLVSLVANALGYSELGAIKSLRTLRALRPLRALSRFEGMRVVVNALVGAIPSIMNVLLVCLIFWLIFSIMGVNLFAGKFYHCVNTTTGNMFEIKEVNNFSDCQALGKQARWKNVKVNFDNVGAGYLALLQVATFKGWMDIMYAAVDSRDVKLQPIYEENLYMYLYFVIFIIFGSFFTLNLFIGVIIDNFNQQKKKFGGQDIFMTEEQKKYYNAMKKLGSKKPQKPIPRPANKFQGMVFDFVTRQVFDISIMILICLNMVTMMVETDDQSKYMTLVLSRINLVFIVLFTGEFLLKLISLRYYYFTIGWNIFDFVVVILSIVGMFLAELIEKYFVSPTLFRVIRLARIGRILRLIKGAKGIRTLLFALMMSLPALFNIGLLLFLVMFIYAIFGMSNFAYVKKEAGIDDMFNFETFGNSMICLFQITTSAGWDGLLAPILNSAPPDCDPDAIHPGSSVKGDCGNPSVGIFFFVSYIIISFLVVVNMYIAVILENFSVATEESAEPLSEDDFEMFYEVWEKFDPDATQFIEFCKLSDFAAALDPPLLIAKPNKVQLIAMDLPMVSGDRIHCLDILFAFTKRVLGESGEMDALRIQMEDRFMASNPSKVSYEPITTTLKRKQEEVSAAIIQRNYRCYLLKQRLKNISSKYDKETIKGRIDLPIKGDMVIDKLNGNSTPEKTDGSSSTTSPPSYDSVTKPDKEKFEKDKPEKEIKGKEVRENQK
KV1.3, sequence (P22001 whole entry): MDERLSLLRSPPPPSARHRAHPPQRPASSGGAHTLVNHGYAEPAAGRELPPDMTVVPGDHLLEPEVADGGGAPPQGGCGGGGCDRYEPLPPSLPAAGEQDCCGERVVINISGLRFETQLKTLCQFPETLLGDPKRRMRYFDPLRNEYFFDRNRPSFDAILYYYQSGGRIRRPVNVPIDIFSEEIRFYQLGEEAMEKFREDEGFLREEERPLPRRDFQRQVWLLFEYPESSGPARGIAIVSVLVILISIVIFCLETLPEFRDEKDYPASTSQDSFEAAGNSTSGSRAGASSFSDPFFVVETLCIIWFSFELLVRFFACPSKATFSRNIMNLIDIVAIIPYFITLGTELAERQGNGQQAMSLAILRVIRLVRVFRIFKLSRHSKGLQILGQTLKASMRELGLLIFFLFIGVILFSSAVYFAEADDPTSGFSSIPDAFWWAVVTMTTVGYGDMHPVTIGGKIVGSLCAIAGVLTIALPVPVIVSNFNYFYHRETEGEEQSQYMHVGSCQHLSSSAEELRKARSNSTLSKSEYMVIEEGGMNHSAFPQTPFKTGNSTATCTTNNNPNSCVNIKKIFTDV

Take `Cc1cc(NC(=O)c2ccc(Br)o2)ccc1NC(=O)c1ccco1` [B2FAMP, 5-Bromo-N-[4-(2-furoylamino)-3-methylphenyl]-2-furamide]: the “sensitivity of channel to compound” value in the experiment with KV2.1, at KV4.2, on KV3.1, at KV1.3 (vs 0.1% DMSO), on KV3.4 and on NaV1.3 was “completely resistant” each time.

Regarding `CC(C)c1noc2ncc(C(=O)c3ccccc3O)cc12` [HIMOP, (2-hydroxyphenyl)-(3-propan-2-yl-5-isoxazolo[5,4-b]pyridinyl)methanone], the “sensitivity of channel to compound” value with KV2.1, at KV3.1, at KV3.4 and at NaV1.3 was “completely resistant” each time. Also, the inhibition ratio at KV4.2 stood at 14.3%; on KV1.3 it was 10.8%.

Turning to `Cc1ccc(C(=O)Nc2ccc3ccccc3c2)o1` [MFaN, 5-methyl-N-2-naphthyl-2-furamide], the values for the inhibition ratio with KV2.1, on KV3.1 and at KV1.3 were 20.0%, 15.2% and 15.9%, respectively. Further, the “sensitivity of channel to compound” value at KV4.2, at KV3.4 and at NaV1.3 was “completely resistant” in each case.

For the origin of these results see article PMC11865470 (Communications Biology, 2025).
